According to the RNAGym collection of RNA variant scans (doi:10.1126/science.aae0568):
Variants at the floor of the assay were thinned out.

B1: tRNA (parent)
chain: GUUCCGUUGGCGUAAUGGUAACGCGUCUCCCUCCUAAGGAGAAGACUGCGGGUUCGAGUCCCGUACGGAACG

Variants of: B1
Assay: yeast fitness relative to wild type (ratio to wild type); higher = fitter; tRNA-Arg(CCU), competitive growth, 37 C, YPD
In short: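 Changes in genotype frequencies gave Darwinian fitness relative to wild type. Frequencies were read by 100-nucleotide paired-end sequencing of gene amplicons before and after pooled Saccharomyces cerevisiae strains, carrying tRNA-Arg(CCU) gene variants at the native locus, were competed in YPD at 37°C for 24 hours in six replicates. A genotype was kept only with ≥ 100 starting reads, and estimates < 0.5 were set to 0.5.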

Variant | yeast fitness
C11U G39C C66U | 0.558
C11U U19A A43U C49U U59A G63A | ≤ 0.5
C11U U28A C29U | 0.93
C11U U32A G50A G51A G56C C61G | ≤ 0.5
C11U G48A C62A | 0.762
C11U G44A C55G | 0.572
C11U G63C | 0.725
C11U U16A G67A | 0.551
C11U G51A G63C A69U | ≤ 0.5
C11U G25C C55U | ≤ 0.5
C11U U35A G38A C61A | ≤ 0.5
C11U G48A C55A G58C | ≤ 0.5
C11U U32C | 0.933
C11U U32A | 0.772
C11U U26C U47A U64A | ≤ 0.5
C11U U13A A20C C22G | ≤ 0.5
C11U G51A C61G | ≤ 0.5
C11U U13A U32C C49U | ≤ 0.5
C11U G38C C62G | 0.542
C11U U32C A40U | 0.785
C11U U26G U28C G56A | ≤ 0.5
C11U U19A G41A A65U | ≤ 0.5
C11U U19G G51C C61G | ≤ 0.5
C11U G41C G68A A69C | ≤ 0.5

Variant | yeast fitness
C11U U26A C34G | 0.607
C11U U19G C27U G48A C66U | ≤ 0.5
C11U U19A A21C A42G | 0.568
C11U U26A A43U C60A A65G | 0.531
C11U G25C C34A | 0.557
C11U U16A C24G A42C | ≤ 0.5
C11U G48A G51C G68U | 0.59
C11U G51A U59A | ≤ 0.5
C11U G48A | 0.972
C11U U35A G48C C61U | ≤ 0.5
C11U G56A A65C | 0.732
C11U G58A G63A | 0.74
C11U U19A A37C A40C | 0.501
C11U U19A C30G G68A | ≤ 0.5
C11U G38A | 1.02
C11U U26G | 0.856
C11U U26C | 0.948
C11U U26A | 0.999
C11U U13C A69C | 0.737
C11U G50A G63A | 0.606
C11U G56C C62U G68U | ≤ 0.5
C11U U26A C33U U53C | ≤ 0.5
C11U G52C C66U | ≤ 0.5
C11U U16A U47C | 0.838

Variant | yeast fitness
C11U G39C C55A | ≤ 0.5
C11U G39C C55G | ≤ 0.5
C11U U19G C33U A40G G67A | ≤ 0.5
C11U G56C | 0.709
C11U G63C C66U | ≤ 0.5
C11U U13C A42U C55A G56A | 0.762
C11U U13A C62U | 0.721
C11U U13G C29U C34G C46G G58A | ≤ 0.5
C11U U19G C27U U47C A70U | ≤ 0.5
C11U G38C U64G A70C | ≤ 0.5
C11U U32A C34A A43C C61U G68A | ≤ 0.5
C11U U13G A21G U26C C27G G48C G67A | ≤ 0.5
C11U U16G | 0.823
C11U U16C | 1.02
C11U U13C C29U A37C G39A C46A | ≤ 0.5
C11U G39C G58A A70U | ≤ 0.5
C11U G41C | 0.852
C11U U13C A42U G63A | ≤ 0.5
C11U U26A C31G A37U | ≤ 0.5
C11U G38C C55G G67A | ≤ 0.5
C11U U26G G56A | ≤ 0.5
C11U G44A C61A | 0.823
C11U U28A U54C | ≤ 0.5
C11U U16A C60G C62G | ≤ 0.5

Variant | yeast fitness
C11U G48A G51A | 0.724
C11U G48A G51C | 0.832
C11U G56C C62U | 0.575
C11U U28C A40C G50C | ≤ 0.5
C11U U13A G25A | 0.716
C11U G25A C66U A70C | 0.688
C11U U13C C27G A69C | ≤ 0.5
C11U U19G C27U G48A C61G | ≤ 0.5
C11U U26G U28C C49A G58C C62U | 0.527
C11U G51A G56A U59C | ≤ 0.5
C11U U19C | 0.941
C11U G58A A65G | 0.777
C11U U35A G38A G52A G56C | ≤ 0.5
C11U G48A U54C | 0.677
C11U U28C U32G A70U | ≤ 0.5
C11U U13A | 0.832
C11U U13C | 0.954
C11U U13C A14G C24A A43C G50C C60G | ≤ 0.5
C11U U19G C22G A42G G44C C55U | ≤ 0.5
C11U U13G A20U U53G | ≤ 0.5
C11U U28G C29A | ≤ 0.5
C11U G25A C29A A42C A45G | ≤ 0.5
C11U G50C | 0.759
C11U U26G A43C U53C C66U A70C | 0.504

Variant | yeast fitness
C11U G48A A65C | 0.663
C11U G48A A65U | 0.792
C11U U16C C24U A42C G56C A65C | ≤ 0.5
C11U U28C C29G | 0.541
C11U G38A A43C A65C | ≤ 0.5
C11U U19A U64C | 0.664
C11U G52C A69G | ≤ 0.5
C11U U32G U59C | ≤ 0.5
C11U U16C C31U A69G | ≤ 0.5
C11U U28C | 0.918
C11U U19G G51C C66A | 0.578
C11U G41A A42G A70U | ≤ 0.5
C11U U13C C30A G52A A69U | ≤ 0.5
C11U G25A U59G | 0.538
C11U G44A C60G U64C | ≤ 0.5
C11U G56C A57U C60U | ≤ 0.5
C11U U35C | 0.7
C11U U16C C31U U54C | ≤ 0.5
C11U G41C C60G | 0.647
C11U G25A A57U | ≤ 0.5
C11U U35A G38A C55A C61G | ≤ 0.5
C11U U13A C27G C46A C49G | ≤ 0.5
C11U U19A C61U G68A | ≤ 0.5
C11U U28C C29G G39C | ≤ 0.5

Variant | yeast fitness
C11U U19A C60G G68A | ≤ 0.5
C11U G44C G58A | 0.712
C11U G44A A65C | 0.704
C11U G48C A65G | 0.714
C11U G41C A42G | 0.547
C11U G48A G67C | 0.731
C11U G41A A65U | 0.515
C11U U19G U35G | ≤ 0.5
C11U G38A C60G | ≤ 0.5
C11U G52C G67C | ≤ 0.5
C11U G48A C49A U54A | ≤ 0.5
C11U U13G U19A C22G G25A | 0.604
C11U U35A G38A | 0.51
C11U G44A G63A | 0.74
C11U U16A A36G A43G C62A | ≤ 0.5
C11U U19A A42G | 0.56
C11U G67C | 0.792
C11U G25C | 0.982
C11U U28C A40C G50C A70C | ≤ 0.5
C11U U19A C29U C30G | ≤ 0.5
C11U U28C C30G C49G | ≤ 0.5
C11U U16A C29A A45U | 0.605
C11U G51A G58A A70C | ≤ 0.5
C11U U16C U19A C29U | ≤ 0.5

Variant | yeast fitness
C11U G44A U53G | 0.529
C11U U13C C30U | 0.769
C11U G58A | 1.01
C11U G52A A69C | 0.865
C11U G51A A65U | ≤ 0.5
C11U G44C G67A | 0.638
C11U G39C G41A | ≤ 0.5
C11U U13A C30A C33A A57U | ≤ 0.5
C11U G38A A40U G52C G68C A69G | ≤ 0.5
C11U G25A A70C | 0.892
C11U U16C C27G C34G G67A | ≤ 0.5
C11U U16A A36C A43G C62G A65U | ≤ 0.5
C11U G51A | 0.727
C11U U16C C33A U53C | ≤ 0.5
C11U U35C A36U C46U | 0.75
C11U U19C G23A G25A A43U C55U | ≤ 0.5
C11U G44C C61U | 0.528
C11U G52C C61G | ≤ 0.5
C11U U32A A42C | 0.545
C11U G44C C62A | ≤ 0.5
C11U U16C G58C | 0.653
C11U U16C C27U C31A U35C C55G C66U | ≤ 0.5
C11U G38A C60U G67C | ≤ 0.5
